167 variants from the RNAGym collection of RNA variant scans (doi:10.1126/science.aae0568) can be followed below.

Sequences and labels used below:
B1: tRNA (parent)
chain: GUUCCGUUGGCGUAAUGGUAACGCGUCUCCCUCCUAAGGAGAAGACUGCGGGUUCGAGUCCCGUACGGAACG

Variants at the floor of the assay were thinned out.

The data set covers variants of B1. In words: yeast fitness relative to wild type (ratio to wild type); higher = fitter; tRNA-Arg(CCU), competitive growth, 37 C, YPD. The essentials:
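Variants of the tRNA-Arg(CCU) gene, chemically synthesised with a 3% per-site mutation rate at 69 sites, were placed at the native genomic locus in Saccharomyces cerevisiae. The pooled strains were competed in YPD at 37°C for 24 hours in six parallel replicates. Gene amplicons from the start population and from each end population were read by 100-nucleotide paired-end sequencing. Darwinian fitness relative to wild type came from changes in genotype frequencies; genotypes needed ≥ 100 starting reads, and estimates < 0.5 were set to 0.5.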
As to G25A C29U C31G, the yeast fitness was no more than 0.5.
To G25C A40G A65C belongs 0.653; to G25C C46G U64G, no more than 0.5; to G25C C46U G50A C66U, 0.716.
To G25C U47C G63A A65C belongs no more than 0.5; to G25C G63A A65C, 0.6.
Then G25C U26G G51C, with no more than 0.5.
G25C C34G C61U C66G: the yeast fitness is no more than 0.5.
With G25A C55U A69C, the yeast fitness came to 0.639.
To G25A U47C U64C A70C belongs 1.06; to G25A C60A C61G A65U, no more than 0.5; to G25C C27A G51A, 0.549.
Then G25C G63C, with 0.716; and G25A C31U C66U, with 0.761; and U26A A36G G56C, with no more than 0.5.
Then G25A U54C, with 0.87; and G25A U54G, with 0.566; and G25C U26G C46G A70U, with 0.62.
As to G25C C61U C66U, the yeast fitness was determined as 0.652.
To G25C A40U A42C G52A U64C C66U belongs no more than 0.5; to G25A C46U C62G, 0.739; to G25C G51A G67A, 0.73.
To G25C G38C G48C C49G belongs no more than 0.5.
To G25A G48C belongs 1.14.
In the case of G25A C27G G41C, the yeast fitness was 0.671.
Then G25C C33U G50C, with no more than 0.5.
Then G25A U26C C29G A45G, with no more than 0.5.
To G25A C49U C55U A57C belongs no more than 0.5; to G25C C33A A57U, 0.718.
Take G25C C31U U53C: the yeast fitness is 0.633.
Then G25A C31U C55G C61U C62A, with 0.598; and G25C C27G C62U, with 0.597.
Then G25C A40U A42C G52A, with no more than 0.5; and G25C C46U G50A, with 0.889; and G25A G58C C66U, with 0.778.
Then G25A U53A G63A, with 0.523; and G25C A65C, with 1.03.
For the variant G25C U53C G58A, the yeast fitness is 0.605.
Then G25C C46A G58A, with no more than 0.5; and G25A C31A A45C G50A A69U, with no more than 0.5.
To G25C U35A A37U G67A A70G belongs no more than 0.5.
Then G25C U28C U59C, with 0.694; and G25A C27U U53C A70G, with no more than 0.5; and G25A G50U, with 0.826.
With G25A G50A, the yeast fitness worked out at 0.997.
As for G25C C29A, the yeast fitness amounted to 0.696.
To G25C U26G A40U C46G A70U belongs no more than 0.5.
Take G25C A42U C46U: the yeast fitness was 0.502.
Then G25U C30U A40U, with no more than 0.5; and G25A G50A G63C, with 0.641.
On to G25A C66U, for which the yeast fitness came out at 0.902.
To G25A C66A belongs 0.631; to G25U A36U G56C U64C A65C, no more than 0.5.
Then G25C C49U C62G C66U, with 0.539.
Take G25C G39A C66U: the yeast fitness was 0.504.
G25A C30U C60G: the yeast fitness amounted to 0.541.
Then G25A C60A, with 0.66; and G25A C60G, with 0.718; and G25A C60A C61A G63A, with 0.75.
To G25C G52A U54G belongs no more than 0.5.
As for G25C C29G C60G, the yeast fitness is no more than 0.5.
To G25A C31U A70C belongs 0.731.
Then G25A C49U U64C, with 0.782.
With G25C C33A A45C C46A, the yeast fitness was 0.518.
For the variant G25A G58C, the yeast fitness came to 0.901.
To G25A G58A belongs 0.872; to G25C G39C G44C, no more than 0.5; to G25C U26C, 0.904.
Then G25C C60A G67C, with no more than 0.5; and G25C G56A, with 0.962.
Then G25C G68A, with 0.817; and G25C G68C, with 0.796; and G25A C29U C49U A65C, with no more than 0.5.
Take G25A C49U: the yeast fitness stood at 0.991.
Then G25C U26G A36G C46G A70U, with no more than 0.5; and G25U C27A G41A C62U, with no more than 0.5; and G25C C30U U54C, with no more than 0.5.
To G25C C62A belongs 0.845; to G25C C62U, 0.999.
Then G25C C33G, with 0.662; and G25C C33A, with 0.758; and G25C C34G G39U U47G, with no more than 0.5.
For the variant G25C U32C A37G A69G A70G, the yeast fitness is no more than 0.5.
As to G25U A45C C62A, the yeast fitness was found to be 0.777.
To G25C U32A C60A belongs no more than 0.5; to G25C G52C, 0.574.
To G25C U26G C46G belongs 0.576.
To G25A U35C A43G C55U belongs no more than 0.5; to G25C C29U C33U A40G G52A U59C A65U, no more than 0.5.
As for G25C C31A A43U U54A, the yeast fitness is no more than 0.5.
For the variant G25A C34A A65U, the yeast fitness turned out to be 0.616.
For G25A C33U C62A A70C, the yeast fitness was no more than 0.5.
To G25C C31U belongs 0.87; to G25A G41C A57U, 0.649; to G25A C34G U54A A65U, no more than 0.5.
Then G25A C61U A69C, with 0.637.
As for G25A G41C C66U, the yeast fitness was found to be 0.755.
Then G25C G58C, with 1.
Then G25A G56A, with 0.919; and G25C C29G G41A C49U G63A A65G C66U, with no more than 0.5; and G25A C49U A65G A70C, with no more than 0.5.
To G25C C31G A42G U54G belongs no more than 0.5; to G25C C34U A36C G41A C49G, no more than 0.5; to G25C C29G G41A C49U A65G C66U, 0.583.
With G25A C55G, the yeast fitness was 0.681.
To G25A G44C C61G belongs 0.526; to G25C A45C C46A, 0.991; to G25A C33A A40G, 0.544.
To G25A G50A A69C belongs 0.676; to G25C C31G C34G C61U, no more than 0.5.
To G25C C29G G52A A69U belongs no more than 0.5; to G25C A43C, 1.03; to G25C C31A G48A C61A A65G, 0.558.
G25C C46G C49U U64G: the yeast fitness was no more than 0.5.
Then G25A C30G A57G, with 0.582.
Consider G25A G39A G52A, for which the yeast fitness is no more than 0.5.
In the case of G25A G67C, the yeast fitness stood at 0.992.
For the variant G25C G68A A69G, the yeast fitness came out at 0.607.
To G25A U35C belongs 0.942; to G25A U35G, 0.603; to G25C U32C C46U G50A, 0.667.
Then G25C A42G C55U, with no more than 0.5; and G25A C62A A70U, with 0.678; and G25C A43U G50A A70C, with no more than 0.5.
To G25A C46U A57U belongs 0.965; to G25A C30U, 1; to G25A C31U G38C A65C G68A A69U, no more than 0.5.
With G25C U59G, the yeast fitness was found to be 0.678.
To G25C U59C belongs 0.932.
To G25A C29A belongs 0.609; to G25A C49U A65U, 0.849.
To G25C C49U G51A C60A A70G belongs no more than 0.5; to G25A G48A C62G A69U, 0.749; to G25U U59C, 0.657.
As for G25A C29U A45U G58C, the yeast fitness stood at 0.772.
Consider G25C U47C, for which the yeast fitness was determined as 0.954.
For G25C C31U U32A C49G C60U, the yeast fitness is no more than 0.5.
To G25C C34U G41A C49G belongs 0.54; to G25A G51A, 0.861.
Then G25A C27G C29G C46A A65G C66U, with no more than 0.5; and G25C U26G C46G C61A A70U, with no more than 0.5.
For the variant G25U A36U G56C A65C, the yeast fitness was determined as 0.521.
On to G25C C31U U35C, for which the yeast fitness was found to be 0.53.
To G25A U35A A36U C61U belongs no more than 0.5.
Then G25A G41A A43U, with no more than 0.5; and G25A U47C, with 0.93.
Then G25A G41A C46G G50A C62A, with no more than 0.5; and G25C C27A C31G, with no more than 0.5.
As to G25A C29A A57C A70G, the yeast fitness was no more than 0.5.
To G25C U35C belongs 0.862.
Regarding G25C U35A, the yeast fitness amounted to 0.604.
On to G25A C34U A43U G56A, for which the yeast fitness is no more than 0.5.
To G25A G58C A69C belongs 1.01; to G25C C62G C66G G67U, no more than 0.5; to G25A G39C, 0.755.
Then G25C U35C A42C C46A G48C C61A, with no more than 0.5; and G25C G58C G67C, with 0.706.
To G25A C46G belongs 0.99; to G25A C46U, 0.938; to G25A U26C C29G C61A, no more than 0.5.
As to G25C C31U U32A C49U, the yeast fitness was no more than 0.5.
To G25A C46G U53A A65C belongs no more than 0.5; to G25C C30G, 0.582; to G25C C30U, 0.669.
To G25C C31G C34G C61U A69U belongs no more than 0.5.
Then G25C C29U C33A C49G, with 0.714.
Consider G25A C60G C61A G63A, for which the yeast fitness was no more than 0.5.
